ChEMBL document CHEMBL1159098, “A new series of flavones, thioflavones, and flavanones as selective monoamine oxidase-B inhibitors” (Bioorg Med Chem, 2010)
Each block holds one molecule with its values, some of them ahead of it.

Columns and labels:
[1] = target: T1, Amine oxidase [flavin-containing] B (Homo sapiens, UniProt P27338); test: Inhibition of human recombinant MAOB expressed in BTI-TN-5B1-4 cells at 100 nM before washing by centrifugation-ultrafiltration method; type: cell-based; details: BTI-TN-5B1-4, human
T1 sequence (P27338 whole entry): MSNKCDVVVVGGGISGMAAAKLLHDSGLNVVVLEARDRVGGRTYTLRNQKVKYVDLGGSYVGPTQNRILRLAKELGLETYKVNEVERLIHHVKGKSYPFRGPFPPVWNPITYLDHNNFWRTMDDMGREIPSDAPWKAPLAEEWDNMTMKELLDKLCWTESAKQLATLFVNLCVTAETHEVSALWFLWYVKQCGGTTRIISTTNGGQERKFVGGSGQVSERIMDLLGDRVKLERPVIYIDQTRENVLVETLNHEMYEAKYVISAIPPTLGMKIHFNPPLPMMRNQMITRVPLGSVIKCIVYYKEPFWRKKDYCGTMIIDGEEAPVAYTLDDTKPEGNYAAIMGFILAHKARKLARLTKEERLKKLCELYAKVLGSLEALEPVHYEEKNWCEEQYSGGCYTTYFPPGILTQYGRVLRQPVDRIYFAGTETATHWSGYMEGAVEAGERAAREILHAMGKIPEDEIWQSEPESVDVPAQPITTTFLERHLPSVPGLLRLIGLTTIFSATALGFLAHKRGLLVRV
Method in brief: (§1)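 Recombinant hMAO-B was incubated with one concentration of inhibitor in 0.05 M sodium phosphate pH 7.4 for 15 min at 37 °C. One aliquot was kept at 4 °C unwashed. The rest was washed three times by 30 kDa ultrafiltration (9000g, 20 min, 4 °C) and resuspended in buffer.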

[2] = target: T1, Amine oxidase [flavin-containing] B; type: cell-based, BTI-TN-5B1-4
[3] = target: T1, Amine oxidase [flavin-containing] B; test: Inhibition of human recombinant MAOB expressed in BTI-TN-5B1-4 cells at 100 nM after repeated washing by centrifugation-ultrafiltration method; type: cell-based; details: BTI-TN-5B1-4, human; method in brief: as §1
Homo sapiens = species: Homo sapiens; test: Selectivity for human MAOB over human MAOA
Method in brief: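 Selectivity index = IC50(hMAO-A)/IC50(hMAO-B), both from Amplex Red/p-tyramine fluorimetric assays on insect-cell recombinant enzymes.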

[4] = target: T2, Amine oxidase [flavin-containing] A (Homo sapiens, UniProt P21397); test: Inhibition of human recombinant MAOA expressed in BTI-TN-5B1-4 cells at 100 uM by para-tyramine oxidation assay; type: cell-based; details: human, bti-tn-5b1-4, 100 µM
T2 sequence (P21397 whole entry): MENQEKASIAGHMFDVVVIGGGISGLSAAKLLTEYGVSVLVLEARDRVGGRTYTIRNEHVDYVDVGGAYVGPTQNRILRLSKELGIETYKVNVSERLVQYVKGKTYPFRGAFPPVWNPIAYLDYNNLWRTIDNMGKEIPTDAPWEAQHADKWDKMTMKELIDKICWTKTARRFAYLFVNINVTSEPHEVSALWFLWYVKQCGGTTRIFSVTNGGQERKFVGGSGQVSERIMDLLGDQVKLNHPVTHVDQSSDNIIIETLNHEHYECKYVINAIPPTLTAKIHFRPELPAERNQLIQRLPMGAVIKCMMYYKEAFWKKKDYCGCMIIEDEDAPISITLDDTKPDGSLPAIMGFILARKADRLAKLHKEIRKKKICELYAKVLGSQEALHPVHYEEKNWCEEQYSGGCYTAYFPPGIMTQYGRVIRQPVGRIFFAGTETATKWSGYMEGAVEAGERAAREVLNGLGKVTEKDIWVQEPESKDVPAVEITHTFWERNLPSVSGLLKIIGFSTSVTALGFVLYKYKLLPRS

[5] = target: T1, Amine oxidase [flavin-containing] B; test: Inhibition of human recombinant MAOB expressed in BTI-TN-5B1-4 cells at 1 mM by para-tyramine oxidation assay; type: cell-based; details: bti-tn-5b1-4, 1000 µM
[6] = target: T2, Amine oxidase [flavin-containing] A; test: Inhibition of human recombinant MAOA expressed in BTI-TN-5B1-4 cells at 500 uM before washing by centrifugation-ultrafiltration method; type: cell-based; details: BTI-TN-5B1-4, human
[7] = target: T2, Amine oxidase [flavin-containing] A; test: Inhibition of human MAOA
Method in brief: (§2)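 Recombinant human MAO-A or -B as microsomes from baculovirus-infected BTI-TN-5B1-4 insect cells, dosed to oxidize 165 pmol p-tyramine/min in controls (A 1.1 µg, B 7.5 µg protein). Preincubated with inhibitor 15 min at 37 °C in 0.05 M sodium phosphate pH 7.4. Started with 1 mM p-tyramine, 200 µM Amplex Red, 1 U/ml HRP (final). Resorufin fluorescence (ex 545/em 590 nm) read over 15 min at 37 °C, background subtracted.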

[8] = target: T1, Amine oxidase [flavin-containing] B; test: Inhibition of human MAOB; method in brief: as §2

inhibition at 0.1 µM [1]: 38.4% | IC50 [2]: 0.13 µM | inhibition at 0.1 µM [3]: 36.5% | Ratio IC50 (Homo sapiens): > 769 | inhibition (INH) [4]: Not Active
Structure (SMILES): Cc1ccc2c(c1)OC(c1ccc(F)cc1)CC2=O (racemic)

Structure (SMILES): O=C(NCCN1CCOCC1)c1ccc(Cl)cc1 [MOCLOBEMIDE]
inhibition (INH) [5]: Not Active | inhibition at 500 µM [6]: 84.8%

Structure (SMILES): O=c1c(O)c(-c2ccc(O)c(O)c2)oc2cc(O)cc(O)c12 [QUERCETIN]
IC50 [7]: 2.8 µM | IC50 [8]: 90 µM
